Test results as given in the M2OR odorant receptor database.

Each compound was assayed against T1, UniProt Q8VGZ2. Settings: stereoisomer not certain.
T1 sequence (whole entry): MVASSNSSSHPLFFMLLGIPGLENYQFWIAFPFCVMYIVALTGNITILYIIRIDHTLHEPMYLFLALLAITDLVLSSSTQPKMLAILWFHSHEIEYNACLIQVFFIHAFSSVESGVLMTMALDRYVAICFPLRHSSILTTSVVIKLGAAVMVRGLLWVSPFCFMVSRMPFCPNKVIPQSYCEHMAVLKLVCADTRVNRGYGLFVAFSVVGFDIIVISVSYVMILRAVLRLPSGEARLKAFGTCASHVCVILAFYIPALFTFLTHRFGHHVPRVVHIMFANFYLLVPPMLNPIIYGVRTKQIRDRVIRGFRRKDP
In short: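 Values were gathered from published papers (main text and supplementary material), with extra details requested from the original authors when needed, and checked for typos and inconsistencies. Each receptor–molecule pair is called responsive (active) if the original authors judged the measured signal statistically different from baseline, and non-responsive (inactive) otherwise. Assay methods varied by source, often transient mammalian cell-line luciferase assays. Recorded details include cell line, G-protein, co-transfected protein and tags.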

Structure (SMILES) | odorant receptor agonist call
Cc1ccc(C(C)C)c(O)c1 | inactive
COC(OC)c1ccccc1 | inactive
COc1ccccc1 | inactive
CCC=CCCCCC=O | inactive
CSSSC | inactive
C1CCOC1 | inactive
CC(C)CCN | inactive
CCN(CC)CC | inactive
CC1CC=CCCCCCCCCCC(=O)C1 (stereo not given) | inactive
CCC=CCCC=CC=O | inactive
CC(=O)OC1(C)CCC23CC1C(C)(C)C2CCC3C (stereo not given) | active
CNc1ccccc1C(=O)OC | inactive
c1ccc2ncccc2c1 | inactive
O=C(O)C1CCC1 | inactive
CCCO | inactive
CCCCCCCCOC=O | inactive
C=CC(=O)CCCCC | inactive
CC(=O)C1(C)CC2=C(CCCC2(C)C)CC1C (stereo not given) | inactive
CCCCCC=CCCC=O | active
CCCCCOC(=O)CCC | inactive
C1CCOCC1 | inactive
CC(=O)OCc1ccc2c(c1)OCO2 | inactive
COc1cnccn1 | inactive
CCOC(=O)C(C)CC (stereo not given) | inactive
CC=C(C)C=O | inactive
C=C(C)C1CCC(C)C(O)C1 (stereo not given) | inactive
CCCCCC(C=O)=Cc1ccccc1 | inactive
C=C(C)C1CC=C(C)CC1 (stereo not given) | inactive
Cc1occc1SSc1ccoc1C | inactive
Cc1ccc(C(C)C)cc1 | inactive
